Test results from ChEMBL document CHEMBL1145333, “Low molecular weight activated protein C inhibitors as a potential treatment for hemophilic disorders” (J Med Chem, 2006).

What was measured:
[1] = target: Vitamin K-dependent protein C (Homo sapiens, UniProt P04070); test: Inhibition of human aPC
[2] = target: Prothrombin (Homo sapiens, UniProt P00734); test: Inhibition of human thrombin activity
Summary of the method: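 Thrombin counterscreen using its natural substrate, fibrinogen. Result expressed as an IC50.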

[3] = species: Homo sapiens; test: Increase in thrombin generation in human moderate hemophilia A platelet poor plasma by thrombogram assay at 10 uM; assay type: functional; conditions: in the assay text read “10 nM” for “10 uM”
Summary of the method: (§1)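 Calibrated automated thrombogram in human moderate hemophilia A platelet-poor plasma (FVIII < 5%). Thrombin generation triggered via the intrinsic coagulation pathway. Inhibitor incubated in the plasma at 10 and 20 nM alongside a 0 nM control. Read-out is the thrombin generation curve and its peak thrombin level (nM).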

[4] = species: Homo sapiens; test: Increase in thrombin generation in human moderate hemophilia A pooled poor platelet plasma by thrombogram assay at 20 uM; assay type: functional; conditions: in the assay text read “20 nM” for “20 uM”; summary of the method: as §1
[5] = species: Homo sapiens; test: Increase in thrombin generation in human severe hemophilia A pooled poor platelet plasma at 20 nM relative to control by thrombogram assay

Vitamin K-dependent protein C, sequence (P04070 43-197 limits assumed): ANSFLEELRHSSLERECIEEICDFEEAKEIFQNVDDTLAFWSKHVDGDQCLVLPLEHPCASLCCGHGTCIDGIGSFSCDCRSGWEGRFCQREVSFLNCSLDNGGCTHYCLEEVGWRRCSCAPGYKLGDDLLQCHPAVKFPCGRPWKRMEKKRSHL
Vitamin K-dependent protein C, sequence (P04070 212-461 limits assumed): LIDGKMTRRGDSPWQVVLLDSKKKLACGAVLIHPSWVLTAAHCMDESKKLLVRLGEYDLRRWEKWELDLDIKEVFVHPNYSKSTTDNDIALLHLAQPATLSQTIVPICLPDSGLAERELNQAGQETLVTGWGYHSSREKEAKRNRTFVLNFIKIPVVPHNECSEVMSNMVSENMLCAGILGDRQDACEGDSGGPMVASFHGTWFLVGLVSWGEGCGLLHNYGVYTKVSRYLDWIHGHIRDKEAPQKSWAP

## N=C(N)c1ccc(CNC(=O)C2(NC(=O)[C@@H](CC3CCCCC3)NCC(=O)O)Cc3ccccc3C2)cc1
[1]
  IC50: 0.1 µM
[2]
  IC50: 1.25 µM

## CC(C)[C@@H](NCC(=O)O)C(=O)N[C@H](C(=O)NCc1ccc(C(=N)N)cc1)C(c1ccccc1)c1ccccc1
[1]
  IC50: > 33 µM

## CC(C)[C@@H](NCC(=O)O)C(=O)N[C@@H](Cc1ccccc1)C(=O)NCc1ccc(C(=N)N)cc1
[1]
  IC50: 0.71 µM
[2]
  IC50: 13.3 µM

## CC[C@@H](NCC(=O)O)C(=O)NC1(C(=O)NCc2ccc(C(=N)N)cc2)Cc2ccccc2C1
[1]
  IC50: 2.04 µM
[2]
  IC50: 300 µM

## CC(C)(C)[C@@H](NCC(=O)O)C(=O)NC1(C(=O)NCc2ccc(C(=N)N)cc2)Cc2ccccc2C1
[1]
  IC50: 3.83 µM
[2]
  IC50: 300 µM

## CC(C)[C@@H](NCC(=O)O)C(=O)NC1(C(=O)NCc2ccc(C(=N)N)cc2)Cc2cc3ccccc3cc2C1
[1]
  IC50: 9.28 µM
[2]
  IC50: > 300 µM

## N=C(N)c1ccc(CNC(=O)C2(NC(=O)[C@@H](Cc3ccccc3)NCC(=O)O)Cc3ccccc3C2)cc1
[1]
  IC50: 11.3 µM
[2]
  IC50: 10 µM

## N=C(N)c1ccc(CNC(=O)C2(NC(=O)[C@@H](NCC(=O)O)C3CCCCC3)Cc3ccccc3C2)cc1
[1]
  IC50: > 33 µM
[2]
  IC50: > 33 µM

## N=C(N)c1ccc(CNC(=O)C2(NC(=O)CNCC(=O)O)Cc3ccccc3C2)cc1
[1]
  IC50: > 33 µM
[2]
  IC50: 100 µM

## N=C(N)c1ccc(CNC(=O)C2(NC(=O)[C@H](NCC(=O)O)C3CCCCC3)Cc3ccccc3C2)cc1
[3]
  Activity: 160 nM
[4]
  Activity: 160 nM
[2]
  IC50: 47 µM
[5]
  Activity: 201 nM

## CC(C)[C@@H](NCC(=O)O)C(=O)NC1(C(=O)NCc2ccc(C(=N)N)cc2)Cc2cccc3cccc(c23)C1
[1]
  IC50: 0.43 µM
[2]
  IC50: > 300 µM

## CCC(C)[C@@H](NCC(=O)O)C(=O)NC1(C(=O)NCc2ccc(C(=N)N)cc2)Cc2ccccc2C1 (some centres undefined)
[1]
  IC50: 1.12 µM
[2]
  IC50: 85 µM

## CC(C)[C@@H](NCC(=O)O)C(=O)NC1(C(=O)NCc2ccc(C(=N)N)cc2)Cc2ccc3ccccc3c2C1 (some centres undefined)
[1]
  IC50: 0.25 µM
[2]
  IC50: 0.77 µM

## CC(C)(NCC(=O)O)C(=O)NC1(C(=O)NCc2ccc(C(=N)N)cc2)Cc2ccccc2C1
[1]
  IC50: 44 µM
[2]
  IC50: > 300 µM

## N=C(N)c1ccc(CNC(=O)C2(NC(=O)C3(NCC(=O)O)CCCC3)Cc3ccccc3C2)cc1
[1]
  IC50: 53 µM
[2]
  IC50: 4.4 µM

## C[C@@H](NCC(=O)O)C(=O)NC1(C(=O)NCc2ccc(C(=N)N)cc2)Cc2ccccc2C1
[1]
  IC50: 9.08 µM
[2]
  IC50: 33 µM

## CC(C)C[C@@H](NCC(=O)O)C(=O)NC1(C(=O)NCc2ccc(C(=N)N)cc2)Cc2ccccc2C1
[1]
  IC50: 0.75 µM
[2]
  IC50: > 33 µM

## CC(C)[C@@H](NCC(=O)O)C(=O)NC1(C(=O)NCc2ccc(C(=N)N)cc2)Cc2ccccc2-c2ccccc2C1
[1]
  IC50: 12.7 µM
[2]
  IC50: > 300 µM

## COc1cc2c(cc1OC)CC(NC(=O)[C@H](NCC(=O)O)C(C)C)(C(=O)NCc1ccc(C(=N)N)cc1)C2
[1]
  IC50: 10.9 µM
[2]
  IC50: > 33 µM

## CC(C)[C@@H](NCC(=O)O)C(=O)N[C@H](C(=O)NCc1ccc(C(=N)N)cc1)C1Cc2ccccc2C1
[1]
  IC50: 0.35 µM
[2]
  IC50: > 33 µM

## CC(C)[C@@H](NCC(=O)O)C(=O)NC1(C(=O)NCc2ccc(C(=N)N)cc2)Cc2ccccc2C1
[1]
  IC50: 0.8 µM
[2]
  IC50: > 300 µM

## CC(C)[C@@H](NCC(=O)O)C(=O)NC1(C(=O)NCc2ccc(C(=N)N)cc2)Cc2ccncc2C1 (some centres undefined)
[1]
  IC50: 1.7 µM
[2]
  IC50: 100 µM

## CC(C)[C@@H](NCC(=O)O)C(=O)NC1(C(=O)NCc2ccc(C(=N)N)cc2)Cc2cccnc2C1 (single isomer, unassigned; diastereomer 1)
[1]
  IC50: 1.07 µM
[2]
  IC50: 300 µM

## CC(C)[C@@H](NCC(=O)O)C(=O)NC1(C(=O)NCc2ccc(C(=N)N)cc2)Cc2cccnc2C1 (single isomer, unassigned; diastereomer 2)
[1]
  IC50: 1.14 µM
[2]
  IC50: 300 µM
